# PMC3983374 (Journal of Medicinal Chemistry, 2014)
# pIC50: −log10 of the molar value.
# What was measured:
# [1] = test system: panel of NSCLC cell lines; assay: Proliferation of panel of NSCLC cell lines; assay type: cell-based; details: Homo sapiens, read-out: IC50 range over panel of NSCLC cell lines
# Outline: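 Cell lines from ATCC were cultured per the supplier's protocol and tested by MTT assay per the kit protocol. Each concentration was run in six repeats, in at least two independent experiments. IC50 values were obtained by curve fitting.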
# [2] = Analysis of metabolites in resected tumors; assay type: in vivo, NCr nu/nu athymic mice; details: resected tumors after 92 μmol/kg i.v., 2 times a week for 4 weeks
# Outline: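 A549 cells, passaged at most four times in RPMI 1640 with 10% FBS, were harvested at 70–80% confluence and implanted s.c. at 5 × 10^6 cells/0.2 mL PBS into NCr nu/nu mice. At about 3 mm × 3 mm, mice were randomised into groups of 12. Test compound was given by tail vein at 92 μmol/kg in 20 μL DMSO, twice weekly for 4 weeks. Tumours were removed at euthanasia right after the last dose and frozen immediately for metabolite analysis.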
# PARP-1 enzyme = PARP-1 enzyme (Homo sapiens, UniProt P09874); assay: PARP-1 enzyme inhibition; assay type: biochemical; details: presence or absence of GSH (4 mM)/GSTP1 (40 nM)
# Sequence of PARP-1 enzyme (P09874 whole entry): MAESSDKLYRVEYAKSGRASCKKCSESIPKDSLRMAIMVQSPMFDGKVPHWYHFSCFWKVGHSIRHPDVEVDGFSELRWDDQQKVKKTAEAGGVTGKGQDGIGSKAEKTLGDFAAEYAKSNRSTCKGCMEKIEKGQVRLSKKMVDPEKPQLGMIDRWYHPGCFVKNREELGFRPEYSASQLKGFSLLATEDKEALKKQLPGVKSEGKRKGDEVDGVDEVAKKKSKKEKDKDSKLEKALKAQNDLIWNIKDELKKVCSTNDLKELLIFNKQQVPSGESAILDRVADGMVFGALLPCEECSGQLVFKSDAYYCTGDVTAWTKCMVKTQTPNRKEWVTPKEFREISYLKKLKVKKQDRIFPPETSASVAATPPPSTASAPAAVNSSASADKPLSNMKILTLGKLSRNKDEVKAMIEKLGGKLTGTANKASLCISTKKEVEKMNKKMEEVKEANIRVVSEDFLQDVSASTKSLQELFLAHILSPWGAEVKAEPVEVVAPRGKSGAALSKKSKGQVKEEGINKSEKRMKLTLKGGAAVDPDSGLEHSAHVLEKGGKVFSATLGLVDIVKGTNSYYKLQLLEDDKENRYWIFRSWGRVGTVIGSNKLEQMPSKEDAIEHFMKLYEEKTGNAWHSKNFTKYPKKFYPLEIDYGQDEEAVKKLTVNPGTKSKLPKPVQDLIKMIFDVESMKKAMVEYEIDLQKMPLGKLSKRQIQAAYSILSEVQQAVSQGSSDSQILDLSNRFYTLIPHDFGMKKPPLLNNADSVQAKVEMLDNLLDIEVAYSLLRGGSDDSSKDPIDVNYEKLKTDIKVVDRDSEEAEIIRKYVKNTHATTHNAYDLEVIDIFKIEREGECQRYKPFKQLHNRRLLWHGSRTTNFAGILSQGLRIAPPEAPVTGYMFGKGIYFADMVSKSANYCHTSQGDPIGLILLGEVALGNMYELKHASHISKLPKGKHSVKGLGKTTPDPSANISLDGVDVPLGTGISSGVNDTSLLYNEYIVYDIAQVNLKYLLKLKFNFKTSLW
# [3] = Rate of reaction of prodrugs with 4 mM GSH; assay type: in vitro ADME; details: for kGSH/kGSH (mean ± SD): rate with GSH alone, normalised to itself
# [4] = test system: A549 human lung adenocarcinoma xenografts; assay: A549 xenograft tumor growth; assay type: in vivo, NCr nu/nu athymic mice; details: 92 μmol/kg intravenously, 2 times a week for 4 weeks; compared to 1 or saline controls
# [5] = test system: A549 lung adenocarcinoma cells; assay: Immunoblot analysis of glutathionylation, stress signaling and apoptosis; assay type: cell-based, human
# Outline: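 A549 lysates from cells treated with test compound (1 μM for the apoptosis markers) were immunoblotted for p38, eIF2α phosphorylation, CHOP, BiP, ATF4, p53 Ser15, Puma, and cleaved caspases 8, 3 and 7 and PARP. […] Blots are representative of at least three independent experiments.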
# A549 cells = assay: Colony forming assay; assay type: cell-based, human; details: A549, combination treatment of 14 and 13
# recombinant GSTP1 = assay: GSTP1-catalyzed reaction of prodrug with GSH; assay type: in vitro ADME; details: recombinant GSTP1 versus GSH alone
# Outline: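 Kinetics were run at 37 °C by UV–visible spectrophotometry in 0.1 M phosphate buffer pH 7.4 with 50 μM DTPA and 4 mM GSH, with or without 40 nM GST. Substrate (typically 10 μM) was added after buffer and enzyme reached thermal equilibrium. Absorbance was followed at 302 nm, and the rate came from a first-order exponential fit.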
# H1703 NSCLC cells = assay: Alkaline Comet assay; assay type: cell-based, human; details: H1703, 24 h treatment, 5 μM
# caspase 7 = assay: Activation of apoptosis; assay type: cell-based; details: same concentration of 5b and 1
# A549 NSCLC cells = assay: Cellular uptake and metabolism by LC/MS; assay type: in vitro ADME, human; details: A549, 10 μM, any time point from 5 min to 1 h
# Outline: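 A549 cells were plated in 75 cm2 flasks overnight at 37 °C, then exposed to 10 μM test compound for varying times. Cells were lysed by scraping in 10 mM HCl/acetonitrile, 5% sulfosalicylic acid was added, and samples were spun at 12000g for 15 min and filtered. Analysis was by Q-TOF LC/MS in positive ion mode: C18 column, water/acetonitrile/0.1% formic acid gradient, extracted ion chromatograms at [M+H]+, with a lysate spiked with authentic compound as reference.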
SMILES,pIC50 [1],parent drug and liberated PARP-1 inhibitor in tumors [2],kGSH/kGSH (mean ± SD) [3],effect on tumor growth [4],apoptotic signal (cleaved caspase 7) (caspase 7),other results
O=C(c1cccc(Cc2n[nH]c(=O)c3ccccc23)c1)N1CCN(/[N+]([O-])=N/Oc2ccc([N+](=O)[O-])cc2[N+](=O)[O-])CC1 [Compound 5a],4.70 to 5.52,–,–,–,–,–
CN(C)/[N+]([O-])=N\Oc1cc(O/N=[N+](\[O-])N2CCN(C(=O)c3cc(Cc4n[nH]c(=O)c5ccccc45)ccc3F)CC2)c([N+](=O)[O-])cc1[N+](=O)[O-] [Compound 13],–,detected in some tumors,1 ± 0.004,significant reduction of the tumor growth,–,"PARP-1 enzyme inhibition, activated versus prodrug (PARP-1 enzyme): Activated compound is a much better PARP-1 inhibitor than the prodrug; time to caspase 8 activation ([5]; A549, 1 μM): ≤ 6 h; time to detection of glutathione attached to protein ([5]; A549, nonreducing immunoblot): ≤ 1 h; time to activation of stress kinase p38 ([5]; A549, phosphorylation persisted for 8 h): ≤ 15 min; cytotoxicity in combination with 14 (A549 cells): enhanced toxicity"
"CCOC(=O)N1CCN(/[N+]([O-])=N/Oc2ccc([N+](=O)[O-])cc2[N+](=O)[O-])CC1 [Compound 2, O^2-(2,4-dinitrophenyl) 1-[(4-ethoxycarbonyl)piperazin-1-yl]diazen-1-ium-1,2-diolate, reference compound]",–,–,1 ± 0.001,–,–,–
O=C(c1cc(Cc2n[nH]c(=O)c3ccccc23)ccc1F)N1CCN(/[N+]([O-])=N/Oc2ccc([N+](=O)[O-])cc2[N+](=O)[O-])CC1 [Compound 5b],4.70 to 5.52,detected in some tumors,1 ± 0.007,reduced growth of tumors to a lesser extent,strong apoptotic signal,"enhancement of reaction with GSH when GSTP1 present (recombinant GSTP1): over 10 fold; DNA strand break damage (Comet assay) (H1703 NSCLC cells): significant DNA strand break damage; parent compound still present ([3]; 4 mM GSH, after 2 half-lives, LC/MS): 25%; parent compound in cell lysates (A549 NSCLC cells): not detected"
"O=C(c1cc(Cc2n[nH]c(=O)c3ccccc23)ccc1F)N1CCN(C(=O)C2CC2)CC1 [Compound 1, olaparib, reference compound]",–,–,–,–,did not trigger apoptosis,–
"CNc1ccc(C(=O)Oc2cc(O/N=[N+](\[O-])N(C)C)c([N+](=O)[O-])cc2[N+](=O)[O-])cc1 [Compound 8, PABA/NO, reference compound]",–,–,1 ± 0.003,–,–,–
